Source: PubChem
The entries come from a sample that favours hits as a whole.
A1 apoptosis 2 – A1 inhibition read as caspase activation. MEF A1-2A-BIM cells, caspase-Glo luminescence, 3 h; percent of clofoctol response, DMSO zero. caspase activation, % (test concentration not listed). 24,000 tested, under 10 active; in the data active = caspase activation above about 5.9%
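Test system – A1-2A-BIM-expressing MEF cells · Input – 2500 cells/well · Medium – RPMI-1640 growth medium with 10% FBS · Compound dosing – 50 nL pinned compound · Timing – 3 h compound exposure at 37 °C · Technique – Caspase-Glo luminescence (DEVD substrate) · Evaluation – Caspase-3/7 activity from luminescence increase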
T cruzi intra – inhibitors of intracellular Trypanosoma cruzi; intracellular Trypanosoma cruzi in host cells, plate reader; activity score (inhibition), % at 5.01 µM; 22,000 tested, 4.9% active; AID 651903; in the data active = activity score above about 55%;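 note: parasites and compound incubated about four days before reading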
INS-1E rescue – INS-1E beta cell protection from cytokine death. INS-1E cytokine-induced death, ATP luminescence, 48 h; normalised: neutral wells 0, positive control 100. protection from cytokine-induced ATP loss, % at 10 µM. 20,000 tested, 0.1% active. AID 488910;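 active = mean replicate protection from cytokine-induced ATP loss at least 50% and at least 75% of replicates each reaching 50%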
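Material: INS-1E rat cells; Quantity: 8000 cells/well; Buffer or medium: phenol-red-free RPMI with 5% fetal bovine serum; Probe or stimulus: cytokine cocktail of IFN-γ, TNF-α and IL-1β; Compound dosing: single test concentration per compound, delivered by pin transfer; Incubation: 48 h co-treatment, 10 min post-lysis read; Signal: CellTiter-Glo luminescence.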
Numbers stand for hits; 0 = inactive; - = not tested or not shown.

SMILES | A1 apoptosis 2 | T cruzi intra | INS-1E rescue
C[C@H]1CN([C@@H](C)CO)C(=O)Cc2cc(NC(=O)NC3CCCCC3)ccc2O[C@H]1CN(C)Cc1ccc(-c2ccccc2)cc1 | - | 67 | 0
C[C@H]1CN([C@@H](C)CO)C(=O)c2cc(NC(=O)Nc3ccc(C(F)(F)F)cc3)ccc2O[C@@H]1CN(C)S(=O)(=O)c1cccs1 | - | 0 | 0
C[C@H]1CN([C@@H](C)CO)C(=O)Cc2cc(NC(=O)Nc3ccc(C(F)(F)F)cc3)ccc2O[C@H]1CN(C)Cc1ccc(Cl)c(Cl)c1 | 0 | 78 | 0
C[C@H]1CN([C@@H](C)CO)C(=O)Cc2cc(NC(=O)Nc3ccc(C(F)(F)F)cc3)ccc2O[C@H]1CN(C)Cc1ccncc1 | 0 | 67.6 | 0
COc1ccc(S(=O)(=O)N(C)C[C@H]2Oc3ccc(NS(=O)(=O)c4ccc(Cl)cc4)cc3CC(=O)N([C@H](C)CO)C[C@@H]2C)cc1 | 0 | - | -
CC(C)NC(=O)Nc1ccc2c(c1)C(=O)N([C@H](C)CO)C[C@H](C)[C@@H](CN(C)C(=O)NC(C)C)OCCCC[C@@H](C)O2 | 0 | 0 | 0
Cc1ccc(S(=O)(=O)Nc2ccc3c(c2)C(=O)N([C@@H](C)CO)C[C@@H](C)[C@H](CN(C)C(=O)Nc2ccc(C(F)(F)F)cc2)OCCCC[C@@H](C)O3)cc1 | 0 | - | -
O=C(N/N=C/c1cccc(O)c1O)c1ccccn1 | - | 0 | 0
C[C@@H]1CN([C@H](C)CO)C(=O)Cc2cc(NC(=O)Nc3cccc4ccccc34)ccc2O[C@H]1CN(C)C(=O)NC1CCCCC1 | 0 | 0 | 0
Cc1noc(C)c1NC(=O)N(C)C[C@H]1Oc2ccc(NC(=O)NC(C)C)cc2CC(=O)N([C@H](C)CO)C[C@H]1C | 0 | 0 | 0
COc1ccc(NC(=O)Nc2cccc3c2O[C@@H](CN(C)Cc2ccc(C(=O)Nc4ccccc4N)cc2)[C@@H](C)CN([C@H](C)CO)C3=O)cc1 | 0 | - | -
C[C@H](CO)N1C[C@H](C)[C@H](CN(C)C(=O)Nc2ccc3c(c2)OCO3)OCCCC[C@H](C)Oc2ccc(NC(=O)NC3CCCCC3)cc2C1=O | 0 | - | -
C[C@@H]1CN([C@@H](C)CO)C(=O)c2cccc(NS(C)(=O)=O)c2O[C@@H]1CN(C)Cc1ccccc1 | 0 | 0 | 0
C[C@@H]1CCCCO[C@@H](CN(C)C(=O)Cc2ccccc2)[C@H](C)CN([C@@H](C)CO)C(=O)c2cc(NC(=O)CCCCCC(=O)Nc3ccccc3N)ccc2O1 | 0 | - | -
C[C@@H]1CN([C@H](C)CO)C(=O)Cc2cc(NC(=O)Nc3cccc4ccccc34)ccc2O[C@H]1CN(C)Cc1ccc(Cl)c(Cl)c1 | - | 0 | 0
C[C@H]1CN([C@@H](C)CO)C(=O)Cc2cc(NC(=O)Nc3ccc(C(F)(F)F)cc3)ccc2O[C@H]1CN(C)Cc1ccc(C(F)(F)F)cc1 | - | 82.2 | 0
C[C@@H]1CN([C@@H](C)CO)C(=O)Cc2cc(NC(=O)Nc3ccc(C(F)(F)F)cc3)ccc2O[C@@H]1CN(C)Cc1ccc(C(F)(F)F)cc1 | - | 64.3 | 0
C[C@H]1CN([C@@H](C)CO)C(=O)Cc2cc(NS(=O)(=O)c3cccs3)ccc2O[C@@H]1CN(C)S(=O)(=O)c1ccccc1 | 0 | 0 | 0
C[C@H](CO)N1C[C@H](C)[C@H](CN(C)Cc2ccc(-c3ccccc3)cc2)Oc2c(NC(=O)c3ccc(-c4nccs4)cc3)cccc2C1=O | 0 | 0 | 0
O=C(O)CCCCCC(=O)N/N=C/c1cc(F)ccc1O | 0 | 0 | 0
COc1ccc(NC(=O)Nc2ccc3c(c2)C(=O)N([C@@H](C)CO)C[C@H](C)[C@@H](CN(C)Cc2ccc(C(=O)O)cc2)OCCCC[C@@H](C)O3)cc1 | 0 | - | -
C[C@H](CO)N1C[C@H](C)[C@H](CN(C)S(=O)(=O)c2ccc(F)cc2)Oc2ncc(C#Cc3ccc(F)cc3)cc2C1=O | 0 | 66 | -
C[C@@H]1CN([C@H](C)CO)C(=O)Cc2cc(NC(=O)Cc3cn(C)c4ccccc34)ccc2O[C@@H]1CN(C)Cc1ccc(C(=O)Nc2ccccc2N)cc1 | 0 | 72.0 | 0
C[C@H]1CN([C@@H](C)CO)C(=O)c2cc(NC(=O)C3CCCCC3)ccc2O[C@H]1CN(C)Cc1ccc(Cl)c(Cl)c1 | 0 | 0 | -
CNC[C@H]1Oc2ccc(NC(=O)Nc3c(C)noc3C)cc2C(=O)N([C@H](C)CO)C[C@H]1C | - | 0 | 0
SMILES | A1 apoptosis 2 | T cruzi intra | INS-1E rescue
C[C@H]1CCCCO[C@@H](CN(C)Cc2ccc(C(=O)O)cc2)[C@@H](C)CN([C@@H](C)CO)C(=O)c2cc(NC(=O)Nc3ccc(F)cc3)ccc2O1 | 0 | - | -
Cc1noc(C)c1S(=O)(=O)Nc1cccc2c1O[C@@H](CN(C)S(=O)(=O)c1ccccc1)[C@@H](C)CN([C@H](C)CO)C2=O | 0 | 0 | 0
C[C@H]1CN([C@@H](C)CO)C(=O)Cc2cc(NC(=O)c3ccncc3)ccc2O[C@H]1CN(C)Cc1ccc(-c2ccccc2)cc1 | - | 78 | 0
C[C@H]1CN([C@@H](C)CO)C(=O)c2cccc(NC(=O)c3nc4ccccc4s3)c2O[C@@H]1CN(C)Cc1ccc2c(c1)OCO2 | - | 59 | 0
C[C@H]1ON(c2ccccc2)[C@@H](c2ccccc2)[C@@H]1C(=O)N1C(=O)OC[C@@H]1c1ccccc1 | 0 | - | -
C[C@H]1CN([C@@H](C)CO)C(=O)c2cccc(NC(=O)c3ccc(-c4nccs4)cc3)c2O[C@H]1CN(C)Cc1ccc(Oc2ccccc2)cc1 | 0 | 0 | 0
C[C@@H]1CN([C@@H](C)CO)C(=O)c2cccc(NC(=O)CCCCCC(=O)Nc3ccccc3N)c2O[C@H]1CN(C)Cc1ccc(Oc2ccccc2)cc1 | 0 | 84 | 0
O=C(CCCCCC(=O)N/N=C/c1ccc(OCCO)cc1)NO | 0 | - | -
C[C@H]1CN([C@@H](C)CO)C(=O)Cc2cc(NC(=O)Nc3ccc4c(c3)OCO4)ccc2O[C@H]1CN(C)Cc1ccccc1 | - | 0 | 0
Cc1noc(C)c1NC(=O)Nc1cccc2c1O[C@@H](CN(C)S(C)(=O)=O)[C@@H](C)CN([C@@H](C)CO)C2=O | - | 66.6 | 0
COc1ccc(NC(=O)Nc2cccc3c2O[C@@H](CN(C)Cc2ccc(C(=O)Nc4ccccc4N)cc2)[C@H](C)CN([C@@H](C)CO)C3=O)cc1 | - | 77 | 0
Cc1ccc(S(=O)(=O)N(C)C[C@H]2Oc3c(NC(=O)Nc4ccc(C(F)(F)F)cc4)cccc3C(=O)N([C@H](C)CO)C[C@H]2C)cc1 | - | 0 | 0
C[C@H]1CN([C@@H](C)CO)C(=O)c2cccc(NC(=O)CCCCCC(=O)Nc3ccccc3N)c2O[C@@H]1CN(C)CC1CC1 | 0 | 77 | 0
C[C@H]1CN([C@@H](C)CO)C(=O)c2cccc(NC(=O)CCCCCC(=O)Nc3ccccc3N)c2O[C@H]1CN(C)Cc1ccc(-c2ccccc2)cc1 | 0 | 68 | 0
O=C(CCCCCCC(=O)Nc1ccccc1O)N/N=C/c1ccco1 | 0 | 0 | 0
C[C@H](CO)N1C[C@H](C)[C@H](CN(C)C(=O)Nc2ccccc2)Oc2c(NS(=O)(=O)c3ccc(F)cc3)cccc2C1=O | - | 0 | 0
C[C@@H]1CN([C@H](C)CO)C(=O)c2cccc(NC(=O)CCCCCC(=O)Nc3ccccc3N)c2O[C@H]1CN(C)Cc1ccc(Cl)c(Cl)c1 | 0 | - | -
C[C@@H]1CN([C@H](C)CO)C(=O)c2cccc(NC(=O)c3nc4ccccc4s3)c2O[C@@H]1CN(C)Cc1ccc2c(c1)OCO2 | 0 | 0 | 0
CC(C)NC(=O)N(C)C[C@@H]1Oc2ccc(NS(=O)(=O)c3ccc(Cl)cc3)cc2CC(=O)N([C@H](C)CO)C[C@H]1C | 0 | 0 | 0
C[C@]12CCC3C4(C=CC5(C=C4C(=O)c4ccc(F)c(F)c4)C[C@@H](O)CC[C@]35C)C1CC[C@@]2(O)CN1CCC(C(N)=O)CC1 (stereo partly specified) | 0 | - | -
C[C@@H]1CN([C@H](C)CO)C(=O)Cc2cc(NS(=O)(=O)c3cccs3)ccc2O[C@@H]1CN(C)S(=O)(=O)c1ccc(Cl)cc1 | 0 | 71.5 | 0
